The source made the active and inactive calls. The calls are words filed in the database; no cut-off is given here.
Key:
[1] = target: T1, Serine/threonine-protein kinase Sgk3 (Homo sapiens) (UniProt Q96BR1); assay: Inhibition of SGK3 in human HeLa cells lysate at 2 uM pre incubated for 15 mins followed by ADP acyl phosphate probe addition and measured after 10 mins by LC-MS/MS analysis relative to control; assay type: subcellular; conditions: time 25.0 min
T1 sequence (whole entry): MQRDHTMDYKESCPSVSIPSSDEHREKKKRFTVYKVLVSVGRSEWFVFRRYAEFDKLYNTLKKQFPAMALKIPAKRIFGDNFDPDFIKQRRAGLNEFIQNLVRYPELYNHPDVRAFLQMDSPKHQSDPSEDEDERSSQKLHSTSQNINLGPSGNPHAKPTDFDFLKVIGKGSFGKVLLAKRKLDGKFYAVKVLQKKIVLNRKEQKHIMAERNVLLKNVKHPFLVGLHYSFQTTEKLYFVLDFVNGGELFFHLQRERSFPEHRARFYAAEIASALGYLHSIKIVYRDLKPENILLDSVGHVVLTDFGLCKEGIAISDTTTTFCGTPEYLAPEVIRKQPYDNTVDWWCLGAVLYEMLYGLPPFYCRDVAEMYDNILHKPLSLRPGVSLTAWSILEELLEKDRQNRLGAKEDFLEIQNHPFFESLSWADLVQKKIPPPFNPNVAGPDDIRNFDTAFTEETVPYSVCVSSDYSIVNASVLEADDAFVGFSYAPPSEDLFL

[2] = target: Calcium/calmodulin-dependent protein kinase type II subunit gamma (Homo sapiens, UniProt Q13555); assay: Inhibition of CAMK2g in human HeLa cells lysate at 2 uM pre incubated for 15 mins followed by ATP acyl phosphate probe addition and measured after 10 mins by LC-MS/MS analysis relative to control; assay type: subcellular; conditions: time 25.0 min
Summary of the method: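 KiNativ-type profiling in HeLa lysate (5 mg/mL total protein). Lysate preincubated 15 min with inhibitor at 50, 10, 2, 0.8 or 0 μM, then ATP or ADP acylphosphate probe added (5 μM final) for 10 min. Reaction stopped with urea and analysed by targeted MS, using up to four fragment ions per kinase peptide-probe conjugate. % inhibition calculated against untreated lysate. Duplicate reactions.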

[3] = target: T2, Interferon-induced, double-stranded RNA-activated protein kinase (Homo sapiens, UniProt P19525); assay: Inhibition of PKR in human HeLa cells lysate at 50 uM pre incubated for 15 mins followed by ATP acyl phosphate probe addition and measured after 10 mins by LC-MS/MS analysis relative to control; assay type: subcellular; conditions: time 25.0 min
[4] = target: T3, Mixed lineage kinase domain-like protein (Homo sapiens) (UniProt Q8NB16); assay: Inhibition of MLKL in human HeLa cells lysate at 10 uM pre incubated for 15 mins followed by ATP acyl phosphate probe addition and measured after 10 mins by LC-MS/MS analysis relative to control; assay type: subcellular; conditions: time 25.0 min
T3 sequence (whole entry): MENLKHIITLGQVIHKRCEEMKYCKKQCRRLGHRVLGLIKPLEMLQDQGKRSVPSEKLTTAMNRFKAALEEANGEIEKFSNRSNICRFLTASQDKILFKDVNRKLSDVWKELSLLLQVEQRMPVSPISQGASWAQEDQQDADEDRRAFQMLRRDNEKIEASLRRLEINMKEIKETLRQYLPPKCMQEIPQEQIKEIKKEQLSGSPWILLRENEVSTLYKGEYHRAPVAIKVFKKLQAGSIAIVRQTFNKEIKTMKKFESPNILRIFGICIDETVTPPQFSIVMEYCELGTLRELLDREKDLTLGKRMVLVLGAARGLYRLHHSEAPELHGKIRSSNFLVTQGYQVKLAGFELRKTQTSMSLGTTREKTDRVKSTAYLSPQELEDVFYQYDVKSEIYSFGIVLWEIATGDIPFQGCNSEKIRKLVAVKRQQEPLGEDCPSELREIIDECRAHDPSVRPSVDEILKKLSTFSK

[5] = target: Epidermal growth factor receptor (Homo sapiens, UniProt P00533); assay: Inhibition of EGFR in human HeLa cells lysate at 2 uM pre incubated for 15 mins followed by ATP acyl phosphate probe addition and measured after 10 mins by LC-MS/MS analysis relative to control; assay type: subcellular; conditions: time 25.0 min
[6] = target: T4, Serine/threonine-protein kinase ULK3 (Homo sapiens) (UniProt Q6PHR2); assay: Inhibition of ULK3 in human HeLa cells lysate at 10 uM pre incubated for 15 mins followed by ADP acyl phosphate probe addition and measured after 10 mins by LC-MS/MS analysis relative to control; assay type: subcellular; conditions: time 25.0 min
T4 sequence (whole entry): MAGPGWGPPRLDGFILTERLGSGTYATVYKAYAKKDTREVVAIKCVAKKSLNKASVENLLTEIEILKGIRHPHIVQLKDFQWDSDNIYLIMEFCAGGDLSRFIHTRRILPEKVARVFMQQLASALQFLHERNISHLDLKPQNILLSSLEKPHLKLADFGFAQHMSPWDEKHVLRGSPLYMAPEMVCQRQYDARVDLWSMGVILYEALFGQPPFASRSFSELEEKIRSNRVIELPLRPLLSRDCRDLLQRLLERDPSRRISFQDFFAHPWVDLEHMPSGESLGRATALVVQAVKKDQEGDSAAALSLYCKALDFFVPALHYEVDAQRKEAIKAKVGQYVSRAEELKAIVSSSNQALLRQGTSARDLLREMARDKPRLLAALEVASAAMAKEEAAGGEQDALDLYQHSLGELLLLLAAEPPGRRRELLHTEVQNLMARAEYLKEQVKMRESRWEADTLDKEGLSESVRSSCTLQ

[7] = Inhibition of NEK6/7 in human HeLa cells lysate at 10 uM pre incubated for 15 mins followed by ATP acyl phosphate probe addition and measured after 10 mins by LC-MS/MS analysis relative to control; conditions: 25 min, condition cancer
HeLa = assay: Antitumor activity against human HeLa cells xenografted in NOD/SCID mouse assessed as reduction tumor growth at 50 mg/kg, ip administered for 28 days; assay type: functional, organism-based; conditions: time 28.0 day
Summary of the method: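 HeLa cells (5×10^5, in DMEM) were injected s.c. into the right flank of 6-week-old Nod/Scid mice on day 0. Dosing was 50 mg/kg i.p. twice daily, starting on day 1, 7 or 14 and continuing to day 28; controls received carrier. 6 mice per treated group. Tumors were measured every 2–3 days.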

[8] = target: Rho-associated protein kinase (Homo sapiens, UniProt O75116+Q13464); assay: Inhibition of ROCK1/2 in human HeLa cells lysate at 50 uM pre incubated for 15 mins followed by ATP acyl phosphate probe addition and measured after 10 mins by LC-MS/MS analysis relative to control; assay type: subcellular; conditions: time 25.0 min
[9] = target: T2, Interferon-induced, double-stranded RNA-activated protein kinase; assay: Inhibition of PKR in human HeLa cells lysate at 10 uM pre incubated for 15 mins followed by ATP acyl phosphate probe addition and measured after 10 mins by LC-MS/MS analysis relative to control; assay type: subcellular; conditions: time 25.0 min
[10] = Inhibition of MAP3K2/3 in human HeLa cells lysate at 10 uM pre incubated for 15 mins followed by ATP acyl phosphate probe addition and measured after 10 mins by LC-MS/MS analysis relative to control; conditions: 25 min, condition cancer
[11] = target: Serine/threonine-protein kinase 24 (Homo sapiens, UniProt Q9Y6E0); assay: Inhibition of MST3 in human HeLa cells lysate pre incubated for 15 mins followed by ATP acyl phosphate probe addition and measured after 10 mins by LC-MS/MS analysis; assay type: subcellular

T2 sequence (P19525 whole entry, the tested form may be a part): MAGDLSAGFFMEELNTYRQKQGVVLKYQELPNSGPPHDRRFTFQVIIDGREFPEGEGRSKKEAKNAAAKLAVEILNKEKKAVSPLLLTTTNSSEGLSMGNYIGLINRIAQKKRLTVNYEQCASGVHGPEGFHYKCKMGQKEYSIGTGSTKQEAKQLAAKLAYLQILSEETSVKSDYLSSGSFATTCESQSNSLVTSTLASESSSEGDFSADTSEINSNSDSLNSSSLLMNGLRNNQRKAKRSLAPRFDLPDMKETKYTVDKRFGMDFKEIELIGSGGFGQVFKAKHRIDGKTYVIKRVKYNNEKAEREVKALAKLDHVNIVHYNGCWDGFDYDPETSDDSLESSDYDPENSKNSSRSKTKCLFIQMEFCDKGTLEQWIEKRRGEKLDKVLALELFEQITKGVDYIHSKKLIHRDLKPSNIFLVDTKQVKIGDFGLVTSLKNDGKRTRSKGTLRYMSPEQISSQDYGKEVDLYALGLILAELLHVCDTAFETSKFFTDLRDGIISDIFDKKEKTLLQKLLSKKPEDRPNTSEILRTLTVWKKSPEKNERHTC
Sequence of Rho-associated protein kinase (O75116 whole entry, looked up): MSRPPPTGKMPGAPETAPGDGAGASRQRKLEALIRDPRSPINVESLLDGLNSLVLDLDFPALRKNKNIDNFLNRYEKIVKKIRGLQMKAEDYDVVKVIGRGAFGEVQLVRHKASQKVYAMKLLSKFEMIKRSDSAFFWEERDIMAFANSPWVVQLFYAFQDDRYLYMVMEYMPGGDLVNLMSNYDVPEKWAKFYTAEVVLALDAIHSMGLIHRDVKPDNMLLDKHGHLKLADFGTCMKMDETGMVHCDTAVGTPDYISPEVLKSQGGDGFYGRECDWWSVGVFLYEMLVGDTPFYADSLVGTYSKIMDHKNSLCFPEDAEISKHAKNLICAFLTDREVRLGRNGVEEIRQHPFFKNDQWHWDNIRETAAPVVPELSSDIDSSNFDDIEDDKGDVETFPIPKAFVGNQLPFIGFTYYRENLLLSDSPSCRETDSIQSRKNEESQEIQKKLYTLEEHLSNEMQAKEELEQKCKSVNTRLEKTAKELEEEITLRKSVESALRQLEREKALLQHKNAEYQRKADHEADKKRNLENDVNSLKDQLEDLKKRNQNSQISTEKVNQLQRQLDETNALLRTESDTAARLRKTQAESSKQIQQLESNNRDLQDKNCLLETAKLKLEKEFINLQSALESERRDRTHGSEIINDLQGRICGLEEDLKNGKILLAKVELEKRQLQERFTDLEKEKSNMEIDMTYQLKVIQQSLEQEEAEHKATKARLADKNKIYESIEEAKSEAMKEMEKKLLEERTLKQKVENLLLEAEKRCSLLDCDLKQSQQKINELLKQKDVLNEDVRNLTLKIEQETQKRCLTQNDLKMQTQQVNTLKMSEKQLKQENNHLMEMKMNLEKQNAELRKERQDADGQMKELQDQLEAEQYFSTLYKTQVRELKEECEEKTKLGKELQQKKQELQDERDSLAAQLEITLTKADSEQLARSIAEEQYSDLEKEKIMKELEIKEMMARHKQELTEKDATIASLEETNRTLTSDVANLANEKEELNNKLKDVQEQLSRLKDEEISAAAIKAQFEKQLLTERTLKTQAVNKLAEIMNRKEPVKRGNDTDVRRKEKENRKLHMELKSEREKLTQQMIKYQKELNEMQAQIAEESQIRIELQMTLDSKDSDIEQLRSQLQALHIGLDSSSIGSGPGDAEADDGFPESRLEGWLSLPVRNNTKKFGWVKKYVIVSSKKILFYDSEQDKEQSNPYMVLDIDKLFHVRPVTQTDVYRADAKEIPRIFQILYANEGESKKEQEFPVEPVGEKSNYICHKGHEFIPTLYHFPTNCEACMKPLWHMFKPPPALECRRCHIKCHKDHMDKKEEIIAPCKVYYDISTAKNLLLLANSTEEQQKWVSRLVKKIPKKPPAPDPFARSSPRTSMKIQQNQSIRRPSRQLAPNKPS
Sequence of Rho-associated protein kinase (Q13464 whole entry, looked up): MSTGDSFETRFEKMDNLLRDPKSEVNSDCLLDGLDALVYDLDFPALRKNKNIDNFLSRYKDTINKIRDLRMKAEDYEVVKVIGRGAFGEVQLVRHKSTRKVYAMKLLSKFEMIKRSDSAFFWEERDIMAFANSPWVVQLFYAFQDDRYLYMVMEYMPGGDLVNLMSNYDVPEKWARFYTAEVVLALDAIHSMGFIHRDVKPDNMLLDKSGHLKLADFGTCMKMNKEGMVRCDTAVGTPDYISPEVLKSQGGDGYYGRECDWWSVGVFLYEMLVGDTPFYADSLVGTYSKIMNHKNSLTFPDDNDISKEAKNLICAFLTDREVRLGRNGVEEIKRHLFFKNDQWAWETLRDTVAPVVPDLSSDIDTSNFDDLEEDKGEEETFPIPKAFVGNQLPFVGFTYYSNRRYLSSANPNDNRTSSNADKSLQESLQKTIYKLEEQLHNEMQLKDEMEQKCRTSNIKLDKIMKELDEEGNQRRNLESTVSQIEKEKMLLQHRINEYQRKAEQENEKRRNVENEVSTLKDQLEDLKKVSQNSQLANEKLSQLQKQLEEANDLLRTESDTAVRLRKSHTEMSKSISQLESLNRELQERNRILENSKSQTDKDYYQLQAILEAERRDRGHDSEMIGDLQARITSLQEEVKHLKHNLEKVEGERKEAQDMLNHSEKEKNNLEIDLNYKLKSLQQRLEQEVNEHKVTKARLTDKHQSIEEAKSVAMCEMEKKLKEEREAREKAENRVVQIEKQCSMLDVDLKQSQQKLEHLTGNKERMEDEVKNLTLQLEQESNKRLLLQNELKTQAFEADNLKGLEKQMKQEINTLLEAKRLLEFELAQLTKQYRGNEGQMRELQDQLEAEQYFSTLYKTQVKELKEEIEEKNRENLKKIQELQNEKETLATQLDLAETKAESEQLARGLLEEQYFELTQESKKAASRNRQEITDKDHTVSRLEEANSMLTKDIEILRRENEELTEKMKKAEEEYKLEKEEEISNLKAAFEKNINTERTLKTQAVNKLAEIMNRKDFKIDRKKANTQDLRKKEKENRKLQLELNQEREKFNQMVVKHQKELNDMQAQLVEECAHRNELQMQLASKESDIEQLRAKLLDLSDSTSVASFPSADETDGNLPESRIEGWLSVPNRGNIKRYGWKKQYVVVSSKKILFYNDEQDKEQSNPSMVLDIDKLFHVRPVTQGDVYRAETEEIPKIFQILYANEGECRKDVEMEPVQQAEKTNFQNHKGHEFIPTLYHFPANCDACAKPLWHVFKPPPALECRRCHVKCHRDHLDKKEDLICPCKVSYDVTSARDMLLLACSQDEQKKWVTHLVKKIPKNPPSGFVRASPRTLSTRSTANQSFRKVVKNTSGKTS
Sequence of Epidermal growth factor receptor (P00533 whole entry): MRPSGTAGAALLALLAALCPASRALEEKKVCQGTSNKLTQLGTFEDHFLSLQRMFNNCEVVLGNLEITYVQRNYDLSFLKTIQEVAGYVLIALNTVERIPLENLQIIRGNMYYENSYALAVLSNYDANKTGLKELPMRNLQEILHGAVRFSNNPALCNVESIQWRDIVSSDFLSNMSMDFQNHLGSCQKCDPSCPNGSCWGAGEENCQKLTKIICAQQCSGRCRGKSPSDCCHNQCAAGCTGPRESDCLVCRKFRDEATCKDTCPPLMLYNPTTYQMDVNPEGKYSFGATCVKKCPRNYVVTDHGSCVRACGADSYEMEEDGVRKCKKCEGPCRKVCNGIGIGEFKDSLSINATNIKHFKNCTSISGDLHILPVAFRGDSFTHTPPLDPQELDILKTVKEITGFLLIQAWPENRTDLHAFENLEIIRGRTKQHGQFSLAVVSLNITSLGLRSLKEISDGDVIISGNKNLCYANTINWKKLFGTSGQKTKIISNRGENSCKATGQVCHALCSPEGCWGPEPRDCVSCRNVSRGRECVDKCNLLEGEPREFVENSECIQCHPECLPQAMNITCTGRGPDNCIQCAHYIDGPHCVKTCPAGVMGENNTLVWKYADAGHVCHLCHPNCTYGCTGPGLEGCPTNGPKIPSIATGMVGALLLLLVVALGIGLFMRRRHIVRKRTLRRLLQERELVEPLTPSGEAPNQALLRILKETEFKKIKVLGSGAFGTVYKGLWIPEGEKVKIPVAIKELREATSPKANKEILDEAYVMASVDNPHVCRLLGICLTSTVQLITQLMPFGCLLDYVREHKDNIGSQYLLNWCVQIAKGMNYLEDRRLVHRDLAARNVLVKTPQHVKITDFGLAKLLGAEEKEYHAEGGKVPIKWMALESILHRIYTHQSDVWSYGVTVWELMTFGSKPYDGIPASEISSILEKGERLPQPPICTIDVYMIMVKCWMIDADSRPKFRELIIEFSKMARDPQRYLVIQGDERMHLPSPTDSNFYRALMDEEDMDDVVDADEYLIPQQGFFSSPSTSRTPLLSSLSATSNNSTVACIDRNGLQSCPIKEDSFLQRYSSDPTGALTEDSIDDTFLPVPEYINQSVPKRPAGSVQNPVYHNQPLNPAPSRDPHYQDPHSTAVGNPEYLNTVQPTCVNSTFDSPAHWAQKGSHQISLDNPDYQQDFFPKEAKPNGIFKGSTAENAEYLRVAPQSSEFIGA
Sequence of Calcium/calmodulin-dependent protein kinase type II subunit gamma (Q13555 whole entry, the tested form may be a part): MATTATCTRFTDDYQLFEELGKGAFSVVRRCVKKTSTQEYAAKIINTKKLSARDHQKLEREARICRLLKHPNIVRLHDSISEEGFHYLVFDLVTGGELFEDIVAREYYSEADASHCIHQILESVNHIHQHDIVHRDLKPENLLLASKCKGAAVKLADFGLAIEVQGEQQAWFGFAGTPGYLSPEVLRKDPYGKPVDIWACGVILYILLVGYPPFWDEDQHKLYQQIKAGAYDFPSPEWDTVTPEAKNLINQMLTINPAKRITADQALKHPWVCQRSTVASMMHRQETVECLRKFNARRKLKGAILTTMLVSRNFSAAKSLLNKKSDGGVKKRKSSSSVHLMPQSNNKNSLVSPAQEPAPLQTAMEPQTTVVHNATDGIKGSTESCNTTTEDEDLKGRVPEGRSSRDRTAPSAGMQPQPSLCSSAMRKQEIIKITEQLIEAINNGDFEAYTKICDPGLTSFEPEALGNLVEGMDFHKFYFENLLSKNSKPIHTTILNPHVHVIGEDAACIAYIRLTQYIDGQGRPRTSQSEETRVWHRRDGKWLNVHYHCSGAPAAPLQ

CCOc1cc(N2CCC(O)CC2)ccc1Nc1ncc2c(n1)N(C)c1ccccc1C(=O)N2C
inhibition [1]: 16.6% | inhibition [2]: 3% | inhibition [3]: -8.3% | inhibition [4]: -9.8% | inhibition [5]: 2.5% | inhibition [6]: 1.2% | inhibition at 10 µM [7]: -10.7% | Activity (HeLa): Active | inhibition [8]: -3% | inhibition [9]: -2.3% | inhibition at 10 µM [10]: -7.8% | IC50 [11]: > 50 µM

From ChEMBL document CHEMBL5661979, “Pharmacological inhibition of BMK1 suppresses tumor growth through promyelocytic leukemia protein” (Cancer Cell, 2010)
